From ChEMBL document CHEMBL1152726, “Discovery of small molecule human C5a receptor antagonists” (Bioorg Med Chem Lett, 2009)
The source made the active and inactive calls. No cut-off for these calls is given here.

Experiments:
[1] = target: T1, C5a anaphylatoxin chemotactic receptor 1 (Rattus norvegicus) (UniProt P97520); assay: Antagonist activity at rat recombinant C5a receptor expressed in HEK cells assessed as inhibition of C5a-induced calcium mobilization at 30 uM; type: functional, cell-based; details: HEK293
T1 sequence (whole entry): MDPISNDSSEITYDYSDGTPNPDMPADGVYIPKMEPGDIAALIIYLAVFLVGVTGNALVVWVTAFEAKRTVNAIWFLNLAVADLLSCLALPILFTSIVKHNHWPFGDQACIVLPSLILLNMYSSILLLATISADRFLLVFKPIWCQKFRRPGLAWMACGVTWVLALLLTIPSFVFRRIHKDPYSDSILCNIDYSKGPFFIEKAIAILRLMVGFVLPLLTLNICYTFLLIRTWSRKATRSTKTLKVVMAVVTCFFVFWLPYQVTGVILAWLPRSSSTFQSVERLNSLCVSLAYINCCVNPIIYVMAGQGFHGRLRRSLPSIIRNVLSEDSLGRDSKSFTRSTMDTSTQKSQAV
How it was run: (§1)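 Non-human (dog, mouse or rat) recombinant C5aR cell lines tested for antagonism of C5a-stimulated intracellular calcium mobilization. Values are means of at least two experiments.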

[2] = Metabolic stability in Sprague-Dawley rat hepatocytes assessed as intrinsic clearance measured per 10^6 cells
[3] = target: T2, C5a anaphylatoxin chemotactic receptor 1 (Mus musculus) (UniProt P30993); assay: Antagonist activity at mouse recombinant C5a receptor expressed in HEK cells assessed as inhibition of C5a-induced calcium mobilization at 30 uM; type: functional, cell-based; details: HEK293; how it was run: as §1
T2 sequence (whole entry): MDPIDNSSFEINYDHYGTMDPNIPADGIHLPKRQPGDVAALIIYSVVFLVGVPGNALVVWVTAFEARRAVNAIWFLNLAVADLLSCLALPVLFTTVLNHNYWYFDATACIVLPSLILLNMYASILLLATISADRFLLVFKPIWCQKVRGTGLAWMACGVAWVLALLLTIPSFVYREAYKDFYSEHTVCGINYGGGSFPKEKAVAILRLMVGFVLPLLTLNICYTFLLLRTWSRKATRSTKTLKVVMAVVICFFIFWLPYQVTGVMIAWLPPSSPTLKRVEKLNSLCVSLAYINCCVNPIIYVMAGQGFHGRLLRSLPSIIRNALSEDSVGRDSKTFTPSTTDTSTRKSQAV

[4] = target: T3, C5a anaphylatoxin chemotactic receptor 1 (Canis lupus familiaris) (UniProt P30992); assay: Antagonist activity at dog recombinant C5a receptor expressed in HEK cells assessed as inhibition of C5a-induced calcium mobilization at 30 uM; type: functional, cell-based; details: HEK293; how it was run: as §1
T3 sequence (whole entry): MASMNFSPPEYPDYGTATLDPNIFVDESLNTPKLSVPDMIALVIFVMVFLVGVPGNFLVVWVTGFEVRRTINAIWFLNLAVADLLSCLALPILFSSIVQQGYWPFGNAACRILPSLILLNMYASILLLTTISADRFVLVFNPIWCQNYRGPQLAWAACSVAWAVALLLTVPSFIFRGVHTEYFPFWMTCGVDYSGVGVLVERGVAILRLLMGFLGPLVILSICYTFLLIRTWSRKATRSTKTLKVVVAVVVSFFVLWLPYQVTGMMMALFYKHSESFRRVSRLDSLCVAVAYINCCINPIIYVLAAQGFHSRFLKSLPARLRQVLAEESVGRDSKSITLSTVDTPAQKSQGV

[5] = Metabolic stability in human liver microsomes assessed as intrinsic clearance
[6] = target: T4, C5a anaphylatoxin chemotactic receptor 1 (Homo sapiens, UniProt P21730); assay: Displacement of [125I]C5a from human recombinant C5a receptor expressed in HEK cells by membrane binding assay
T4 sequence (P21730 whole entry): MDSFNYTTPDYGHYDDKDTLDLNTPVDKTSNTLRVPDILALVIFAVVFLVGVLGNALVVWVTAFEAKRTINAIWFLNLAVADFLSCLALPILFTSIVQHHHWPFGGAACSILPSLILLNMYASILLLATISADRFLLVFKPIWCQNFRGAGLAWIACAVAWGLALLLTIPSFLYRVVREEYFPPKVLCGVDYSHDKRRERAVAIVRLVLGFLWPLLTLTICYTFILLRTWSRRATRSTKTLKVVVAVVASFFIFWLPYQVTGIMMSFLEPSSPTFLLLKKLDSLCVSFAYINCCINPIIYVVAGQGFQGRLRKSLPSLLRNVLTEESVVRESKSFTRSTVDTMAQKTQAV

[7] = target: T4, C5a anaphylatoxin chemotactic receptor 1; assay: Displacement of [Alexa647]C5a from human recombinant C5a receptor expressed in HEK cells by whole cell binding assay; type: cell-based, HEK293
How it was run: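 Whole-cell FMAT competition binding measured inhibition of Alexa-647-labeled C5a binding to HEK-293 cells co-expressing human recombinant C5aR and Gα16. pIC50 derived; values are means of at least two experiments.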

[8] = target: T4, C5a anaphylatoxin chemotactic receptor 1; assay: Displacement of from human recombinant C5a receptor expressed in HEK cells by membrane binding assay in presence
[9] = target: T4, C5a anaphylatoxin chemotactic receptor 1; assay: Antagonist activity at human recombinant C5a receptor in HEK cells assessed as inhibition of C5a-induced calcium mobilization; type: functional, cell-based, HEK293
[10] = Lipophilicity, log D at pH 7.4; details: buffer
[11] = target: T4, C5a anaphylatoxin chemotactic receptor 1

Structure (SMILES) | hepatocyte CLint [2] | microsomal CLint ([5]; liver microsomes) | IC50 [9] | logD [10] | other results
COc1ccc(N(C(=O)c2ccco2)C(C(=O)NC2CCCC2)c2ccccc2F)c(OC)c1 (centres undefined) | > 150 µL/min/1e6 cells | > 150 µL/min/mg | 126 nM |  | Activity [1]: inactive; Activity [3]: inactive; Activity [4]: inactive; IC50 [6]: 3160 nM; IC50 [7]: 79.4 nM; IC50 [8]: 251 nM
COc1ccc(N(C(=O)c2ccccc2)C(C(=O)NC[C@H](C)O)c2ccccc2F)c(OC)c1 (some centres undefined) |  |  | > 100 nM |  | 
COc1ccc(N(C(=O)c2ccccc2)C(C(=O)NC(C)CN(C)C)c2ccccc2F)c(OC)c1 (centres undefined) | 33 µL/min/1e6 cells | 135 µL/min/mg | 1000 nM |  | 
CN(C(=O)c1ccccc1)C(C(=O)NC1CCCC1)c1ccccc1F (centres undefined) |  |  | > 10000 nM |  | 
COc1ccc(N(C(=O)c2ccoc2Cl)C(C(=O)NC[C@@H](C)O)c2ccccc2F)c(OC)c1 (some centres undefined) | 33 µL/min/1e6 cells | 48 µL/min/mg | 316 nM | 2.4 | 
COc1ccc(N(C(=O)c2occc2Cl)C(C(=O)NC[C@@H](C)O)c2ccccc2F)c(OC)c1 (some centres undefined) | 59 µL/min/1e6 cells | 148 µL/min/mg | 200 nM | 2.2 | 
COc1ccc(N(C(=O)c2ccccc2)C(C(=O)NC[C@@H](C)O)c2ccccc2F)c(OC)c1 (some centres undefined) | > 150 µL/min/1e6 cells | 104 µL/min/mg | 63.1 nM | 2.55 | 
COc1ccc(N(C(=O)c2occc2CN(C)C)C(C(=O)NC[C@@H](C)O)c2ccccc2F)c(OC)c1 (some centres undefined) | < 3 µL/min/1e6 cells | 12 µL/min/mg | 3160 nM |  | 
COc1ccc(N(C(=O)c2ccoc2C)C(C(=O)NC[C@@H](C)O)c2ccccc2F)c(OC)c1 (some centres undefined) | 75 µL/min/1e6 cells | 134 µL/min/mg | 39.8 nM |  | 
COc1ccc(N(C(=O)c2occc2CO)C(C(=O)NC[C@@H](C)O)c2ccccc2F)c(OC)c1 (some centres undefined) | 8 µL/min/1e6 cells |  |  | 1.4 | microsomal CLint ([5]; microsomes): 12 µL/min/mg
COCc1ccoc1C(=O)N(c1ccc(OC)cc1OC)C(C(=O)NC[C@@H](C)O)c1ccccc1F (some centres undefined) | 35 µL/min/1e6 cells | 76 µL/min/mg | 100 nM | 2 | 
COc1ccc(N(C(=O)c2ccccc2)C(C(=O)O)c2ccccc2F)c(OC)c1 (centres undefined) |  |  | > 10000 nM |  | 
COc1ccc(N(C(=O)c2ccccc2)C(C)C(=O)NC2CCCC2)c(OC)c1 (centres undefined) |  |  | > 10000 nM |  | 
COc1ccc(N(C(=O)c2ccccc2)C(C(=O)NC2CCCC2)c2ccccc2F)c(OC)c1 (centres undefined) |  |  | 25.1 nM | 3.9 | Activity [1]: inactive; Activity [3]: inactive; Activity [4]: inactive; IC50 [6]: 794 nM; IC50 [7]: 39.8 nM; IC50 [8]: 31.6 nM; EC50 [11]: 123 nM
COc1ccc(N(C(=O)c2occc2C)C(C(=O)NC[C@@H](C)O)c2ccccc2F)c(OC)c1 (some centres undefined) | 87 µL/min/1e6 cells | 126 µL/min/mg | 20 nM |  | 
COc1ccc(N(C(C)=O)C(C(=O)NC2CCCC2)c2ccccc2F)c(OC)c1 (centres undefined) |  |  | 794 nM |  | 
